Source: ChEMBL document CHEMBL2057152, “Synthesis and antibacterial activity against Clostridium difficile of novel demethylvancomycin derivatives” (2012)
Converted amounts (≈) assume the structure as drawn.

Key:
Type in all cases: functional
Clostridioides difficile [1] = assay: Antibacterial activity against Clostridium difficile ATCC 700057 after 16 hrs by two-fold serial dilution method; details: ATCC 700057, 16 h
How it was run: (§1)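 CLSI agar dilution MIC. Compounds are dissolved in 50% water in DMSO as a stock, twofold serially diluted in sterile water, then diluted 10-fold into Mueller-Hinton agar. Organisms are grown in MH broth at 35 °C for 8 h and adjusted to 0.5 McFarland. They are applied to the drug-containing plates by multipoint inoculator and incubated at 35 °C for 16 h. Vancomycin and demethylvancomycin serve as controls.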

[2] = Antibacterial activity against Clostridium difficile ATCC 43255 after 16 hrs by two-fold serial dilution method; details: Clostridioides difficile, ATCC 43255, 16 h; how it was run: as §1
Clostridioides difficile [3] = assay: Antibacterial activity against Clostridium difficile ATCC 700792 after 16 hrs by two-fold serial dilution method; details: ATCC 700792, 16 h; how it was run: as §1
Clostridioides difficile [4] = assay: Antibacterial activity against Clostridium difficile IQCC 23903 after 16 hrs by two-fold serial dilution method; details: IQCC 23903, 16 h; how it was run: as §1
Enterococcus faecalis = assay: Antibacterial activity against Enterococcus faecalis ATCC 700802 after 16 hrs by two-fold serial dilution method; details: ATCC 700802, 16 h; how it was run: as §1

SMILES	MIC (Clostridioides difficile [1])	MIC [2]	MIC (Clostridioides difficile [3])	MIC (Clostridioides difficile [4])	MIC (Enterococcus faecalis)
COc1ccc(CN[C@@]2(C)C[C@H](O[C@H]3[C@H](Oc4c5cc6cc4Oc4ccc(cc4Cl)[C@@H](O)[C@@H](NC(=O)[C@H](N)CC(C)C)C(=O)N[C@@H](CC(N)=O)C(=O)N[C@H]6C(=O)N[C@H]4C(=O)N[C@H](C(=O)N[C@H](C(=O)O)c6cc(O)cc(O)c6-c6cc4ccc6O)[C@H](O)c4ccc(c(Cl)c4)O5)O[C@H](CO)[C@@H](O)[C@@H]3O)O[C@@H](C)[C@H]2O)cc1	0.5 µg/mL (≈ 0.321 µM)	0.5 µg/mL (≈ 0.321 µM)	1 µg/mL (≈ 0.643 µM)	0.5 µg/mL (≈ 0.321 µM)	16 µg/mL (≈ 10.3 µM)
CC(C)C[C@@H](N)C(=O)N[C@H]1C(=O)N[C@@H](CC(N)=O)C(=O)N[C@H]2C(=O)N[C@H]3C(=O)N[C@H](C(=O)N[C@H](C(=O)O)c4cc(O)cc(O)c4-c4cc3ccc4O)[C@H](O)c3ccc(c(Cl)c3)Oc3cc2cc(c3O[C@@H]2O[C@H](CO)[C@@H](O)[C@H](O)[C@H]2O[C@H]2C[C@](C)(NCc3ccc(F)cc3)[C@H](O)[C@H](C)O2)Oc2ccc(cc2Cl)[C@H]1O	0.5 µg/mL (≈ 0.324 µM)	0.5 µg/mL (≈ 0.324 µM)	0.5 µg/mL (≈ 0.324 µM)	0.5 µg/mL (≈ 0.324 µM)	16 µg/mL (≈ 10.4 µM)
CC(C)C[C@@H](N)C(=O)N[C@H]1C(=O)N[C@@H](CC(N)=O)C(=O)N[C@H]2C(=O)N[C@H]3C(=O)N[C@H](C(=O)N[C@H](C(=O)O)c4cc(O)cc(O)c4-c4cc3ccc4O)[C@H](O)c3ccc(c(Cl)c3)Oc3cc2cc(c3O[C@@H]2O[C@H](CO)[C@@H](O)[C@H](O)[C@H]2O[C@H]2C[C@](C)(NCc3cc4ccccc4o3)[C@H](O)[C@H](C)O2)Oc2ccc(cc2Cl)[C@H]1O	0.5 µg/mL (≈ 0.319 µM)	1 µg/mL (≈ 0.639 µM)	1 µg/mL (≈ 0.639 µM)	0.5 µg/mL (≈ 0.319 µM)	8 µg/mL (≈ 5.11 µM)
CC(C)C[C@@H](N)C(=O)N[C@H]1C(=O)N[C@@H](CC(N)=O)C(=O)N[C@H]2C(=O)N[C@H]3C(=O)N[C@H](C(=O)N[C@H](C(=O)O)c4cc(O)cc(O)c4-c4cc3ccc4O)[C@H](O)c3ccc(c(Cl)c3)Oc3cc2cc(c3O[C@@H]2O[C@H](CO)[C@@H](O)[C@H](O)[C@H]2O[C@H]2C[C@](C)(NCc3ccco3)[C@H](O)[C@H](C)O2)Oc2ccc(cc2Cl)[C@H]1O	0.5 µg/mL (≈ 0.33 µM)	0.5 µg/mL (≈ 0.33 µM)	0.5 µg/mL (≈ 0.33 µM)	0.5 µg/mL (≈ 0.33 µM)	32 µg/mL (≈ 21.1 µM)
CC(C)C[C@@H](N)C(=O)N[C@H]1C(=O)N[C@@H](CC(N)=O)C(=O)N[C@H]2C(=O)N[C@H]3C(=O)N[C@H](C(=O)N[C@H](C(=O)O)c4cc(O)cc(O)c4-c4cc3ccc4O)[C@H](O)c3ccc(c(Cl)c3)Oc3cc2cc(c3O[C@@H]2O[C@H](CO)[C@@H](O)[C@H](O)[C@H]2O[C@H]2C[C@](C)(NCc3cccs3)[C@H](O)[C@H](C)O2)Oc2ccc(cc2Cl)[C@H]1O	0.5 µg/mL (≈ 0.326 µM)	0.5 µg/mL (≈ 0.326 µM)	0.5 µg/mL (≈ 0.326 µM)	0.5 µg/mL (≈ 0.326 µM)	32 µg/mL (≈ 20.9 µM)
CCCCCCCCCCCCCN[C@@]1(C)C[C@H](O[C@H]2[C@H](Oc3c4cc5cc3Oc3ccc(cc3Cl)[C@@H](O)[C@@H](NC(=O)[C@H](N)CC(C)C)C(=O)N[C@@H](CC(N)=O)C(=O)N[C@H]5C(=O)N[C@H]3C(=O)N[C@H](C(=O)N[C@H](C(=O)O)c5cc(O)cc(O)c5-c5cc3ccc5O)[C@H](O)c3ccc(c(Cl)c3)O4)O[C@H](CO)[C@@H](O)[C@@H]2O)O[C@@H](C)[C@H]1O	2 µg/mL (≈ 1.24 µM)	1 µg/mL (≈ 0.618 µM)	2 µg/mL (≈ 1.24 µM)	1 µg/mL (≈ 0.618 µM)	4 µg/mL (≈ 2.47 µM)
CC(C)=CCC/C(C)=C/CN[C@@]1(C)C[C@H](O[C@H]2[C@H](Oc3c4cc5cc3Oc3ccc(cc3Cl)[C@@H](O)[C@@H](NC(=O)[C@H](N)CC(C)C)C(=O)N[C@@H](CC(N)=O)C(=O)N[C@H]5C(=O)N[C@H]3C(=O)N[C@H](C(=O)N[C@H](C(=O)O)c5cc(O)cc(O)c5-c5cc3ccc5O)[C@H](O)c3ccc(c(Cl)c3)O4)O[C@H](CO)[C@@H](O)[C@@H]2O)O[C@@H](C)[C@H]1O	0.5 µg/mL (≈ 0.318 µM)	0.5 µg/mL (≈ 0.318 µM)	0.5 µg/mL (≈ 0.318 µM)	0.5 µg/mL (≈ 0.318 µM)	16 µg/mL (≈ 10.2 µM)
CC(C)CCN[C@@]1(C)C[C@H](O[C@H]2[C@H](Oc3c4cc5cc3Oc3ccc(cc3Cl)[C@@H](O)[C@@H](NC(=O)[C@H](N)CC(C)C)C(=O)N[C@@H](CC(N)=O)C(=O)N[C@H]5C(=O)N[C@H]3C(=O)N[C@H](C(=O)N[C@H](C(=O)O)c5cc(O)cc(O)c5-c5cc3ccc5O)[C@H](O)c3ccc(c(Cl)c3)O4)O[C@H](CO)[C@@H](O)[C@@H]2O)O[C@@H](C)[C@H]1O	1 µg/mL (≈ 0.664 µM)	1 µg/mL (≈ 0.664 µM)	1 µg/mL (≈ 0.664 µM)	0.5 µg/mL (≈ 0.332 µM)	32 µg/mL (≈ 21.3 µM)
CC(C)C[C@@H](N)C(=O)N[C@H]1C(=O)N[C@@H](CC(N)=O)C(=O)N[C@H]2C(=O)N[C@H]3C(=O)N[C@H](C(=O)N[C@H](C(=O)O)c4cc(O)cc(O)c4-c4cc3ccc4O)[C@H](O)c3ccc(c(Cl)c3)Oc3cc2cc(c3O[C@@H]2O[C@H](CO)[C@@H](O)[C@H](O)[C@H]2O[C@H]2C[C@](C)(NCC3CCCCC3)[C@H](O)[C@H](C)O2)Oc2ccc(cc2Cl)[C@H]1O	0.5 µg/mL (≈ 0.326 µM)	1 µg/mL (≈ 0.653 µM)	1 µg/mL (≈ 0.653 µM)	0.5 µg/mL (≈ 0.326 µM)	16 µg/mL (≈ 10.4 µM)
CCC(CC)CN[C@@]1(C)C[C@H](O[C@H]2[C@H](Oc3c4cc5cc3Oc3ccc(cc3Cl)[C@@H](O)[C@@H](NC(=O)[C@H](N)CC(C)C)C(=O)N[C@@H](CC(N)=O)C(=O)N[C@H]5C(=O)N[C@H]3C(=O)N[C@H](C(=O)N[C@H](C(=O)O)c5cc(O)cc(O)c5-c5cc3ccc5O)[C@H](O)c3ccc(c(Cl)c3)O4)O[C@H](CO)[C@@H](O)[C@@H]2O)O[C@@H](C)[C@H]1O	2 µg/mL (≈ 1.32 µM)	2 µg/mL (≈ 1.32 µM)	2 µg/mL (≈ 1.32 µM)	2 µg/mL (≈ 1.32 µM)	32 µg/mL (≈ 21.1 µM)
CC(C)C[C@@H](N)C(=O)N[C@@H]1C(=O)N[C@@H](CC(N)=O)C(=O)N[C@H]2C(=O)N[C@H]3C(=O)N[C@H](C(=O)N[C@H](C(=O)O)c4cc(O)cc(O)c4-c4cc3ccc4O)[C@H](O)c3ccc(c(Cl)c3)Oc3cc2cc(c3O[C@@H]2O[C@H](CO)[C@@H](O)[C@H](O)[C@H]2O[C@H]2C[C@](C)(N)C(O)[C@H](C)O2)Oc2ccc(cc2Cl)[C@H]1O (stereo not given in full) [DEMETHYLVANCOMYCIN]	0.5 µg/mL (≈ 0.348 µM)	0.5 µg/mL (≈ 0.348 µM)	0.5 µg/mL (≈ 0.348 µM)	0.5 µg/mL (≈ 0.348 µM)	> 32 µg/mL
CN[C@H](CC(C)C)C(=O)N[C@H]1C(=O)N[C@@H](CC(N)=O)C(=O)N[C@H]2C(=O)N[C@H]3C(=O)N[C@H](C(=O)N[C@H](C(=O)O)c4cc(O)cc(O)c4-c4cc3ccc4O)[C@H](O)c3ccc(c(Cl)c3)Oc3cc2cc(c3O[C@@H]2O[C@H](CO)[C@@H](O)[C@H](O)[C@H]2O[C@H]2C[C@](C)(N)[C@H](O)[C@H](C)O2)Oc2ccc(cc2Cl)[C@H]1O [VANCOMYCIN]	0.5 µg/mL (≈ 0.345 µM)	1 µg/mL (≈ 0.69 µM)	1 µg/mL (≈ 0.69 µM)	0.5 µg/mL (≈ 0.345 µM)	32 µg/mL (≈ 22.1 µM)
